For series [1], the species on record is Rattus norvegicus. Put plainly: PK study was carried to determine AUC (area under curve) value in rat. The class given is ADME, organism-based. Also noted: concentration or dose not given beside the values. To be noted: in vivo. The method in brief: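 Three rats dosed at 1 mg/kg, either orally as a methylcellulose suspension or iv as a solution in N-methylpyrrolidone. Blood sampled at intervals over 24 h and assayed for compound. Results averaged, n = 3.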

A short description of series [2]: PK study was carried to determine the relative absorption ranking in rat. It counts as ADME, organism-based. To be noted: plasma, read-out: Cp max.
The target of series [3] is MAP kinase p38 (Mus musculus, UniProt P47811+O08911+Q9WUI1+Q9Z1B7). The series is described as follows: Inhibition of murine Mitogen-activated protein kinase p38. It counts as protein assay. The method in brief:
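Mouse p38 enzyme, 40 ng/well, run for 1 h at room temperature. ATF-2 (50 µg/mL) coated on plates as substrate. Buffer: 25 mM Hepes pH 7.7, 25 mM MgCl2, 2 mM DTT, 1 mM sodium orthovanadate, 100 µM ATP. Phospho-ATF-2 detected with a rabbit phospho-specific antibody, then a europium-labelled anti-rabbit secondary, read by DELFIA fluorescence. Mean ± SEM, n = 3.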

Series [4] deals with T1, Tumor necrosis factor (Mus musculus) (UniProt P06804).
T1 sequence (whole entry): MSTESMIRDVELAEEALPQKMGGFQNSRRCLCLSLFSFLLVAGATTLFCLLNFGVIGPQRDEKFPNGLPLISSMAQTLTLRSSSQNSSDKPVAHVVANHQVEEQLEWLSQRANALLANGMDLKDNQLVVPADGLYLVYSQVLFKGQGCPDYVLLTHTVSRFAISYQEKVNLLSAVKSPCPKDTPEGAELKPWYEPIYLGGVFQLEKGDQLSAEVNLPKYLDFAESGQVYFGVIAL
Put plainly: Effective dose against LPS-stimulated Tumor necrosis factor, alpha release in mice dosed orally, 30 min prior to LPS challenge (0.1 mg/kg, ip). It counts as functional, organism-based. The method in brief: (§1)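 Balb/c mice dosed orally 30 min before ip LPS (0.1 mg/kg). Serum TNFα measured 90 min after LPS. Means, n = 3.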

In series [5] the target is T1, Tumor necrosis factor (Mus musculus). The series is described as follows: Effective dose against LPS-stimulated Tumor necrosis factor, alpha release in mice dosed orally, 30 min prior to LPS challenge (0.1 mg/kg, ip); value ranges from 3-10. The class given is functional, organism-based. The method, boiled down:
as §1

In series [6] the test system is Rattus norvegicus. The series is described as follows: Effective dose for suppressing paw swelling in an in vivo SCW (streptococcal cell wall) induced arthritis model in Lewis rat; value ranges from 10-30. The class given is functional.

`CC(C)NC(=O)[C@]1(C)CO[C@@H](c2nc(-c3ccc(F)cc3)c(-c3ccnc(NCC4CC4)n3)[nH]2)OC1` returned an AUC in series [1] of 412 ng·h/mL. The Cmax in series [2] was 141 ng/mL. In addition, the IC50 in series [3] was found to be 12 nM. In series [4], this compound yielded an ED50 of 0.7 mg/kg.

Compound `C[C@]1(C(=O)N2CCOCC2)CO[C@H](c2nc(-c3ccc(F)cc3)c(-c3ccncc3)[nH]2)OC1` [listing 1 of 2 here] had an ED50 in series [5] of 10 mg/kg.

For the compound `CCCNC(=O)[C@]1(C)CO[C@@H](c2nc(-c3ccc(F)cc3)c(-c3ccnc(NCc4ccco4)n3)[nH]2)OC1`, the AUC in series [1] worked out at 257 ng·h/mL. The Cmax in series [2] worked out at 39 ng/mL. The same compound returned an IC50 in series [3] of 6 nM.

For `COCCNc1nccc(-c2[nH]c([C@H]3OC[C@@](C)(C(=O)NCC4CC4)CO3)nc2-c2ccc(F)cc2)n1`, the AUC in series [1] worked out at 121 ng·h/mL. Besides, the Cmax in series [2] came to 62 ng/mL. In series [3], the 50% inhibitory concentration (IC50) is 47 nM. In series [4], this compound displayed an ED50 of 3 mg/kg.

For the compound `CN(C)C(=O)[C@]1(C)CO[C@@H](c2nc(-c3ccc(F)cc3)c(-c3ccnc(NCC4CC4)n3)[nH]2)OC1`, the AUC in series [1] amounted to 276 ng·h/mL. The Cmax in series [2] amounted to 29 ng/mL. In addition, in series [3], the IC50 was found to be 6 nM. This compound came in with an ED50 in series [4] of 9 mg/kg.

As for `C[C@]1(C(=O)NC2CC2)CO[C@H](c2nc(-c3ccc(F)cc3)c(-c3ccnc(NCC4CC4)n3)[nH]2)OC1`, in series [1], the AUC was found to be 288 ng·h/mL. Also, the Cmax in series [2] amounted to 91 ng/mL. This compound registered an IC50 in series [3] of 5 nM. The compound further showed an ED50 in series [4] of 5 mg/kg.

As for `C[C@]1(C(=O)N2CCOCC2)CO[C@H](c2nc(-c3ccc(F)cc3)c(-c3ccncc3)[nH]2)OC1` [listing 2 of 2 here], in series [1], the AUC was 247 ng·h/mL. Moreover, the Cmax in series [2] was found to be 60 ng/mL.

In the case of `CN(C)C(=O)[C@]1(C)CO[C@@H](c2nc(-c3ccc(F)cc3)c(-c3ccnc(NCc4ccccn4)n3)[nH]2)OC1`, the AUC in series [1] was determined as 529 ng·h/mL. Besides, the Cmax in series [2] was determined as 110 ng/mL. The IC50 in series [3] is reported as 4 nM. Also, in series [4], the ED50 came out at 8 mg/kg.

As to `CS(=O)(=O)O.C[C@]1(C(=O)N2CCOCC2)CO[C@H](c2nc(-c3ccc(F)cc3)c(-c3ccncc3)[nH]2)OC1`, the AUC in series [1] came to 628 ng·h/mL. In addition, the Cmax in series [2] was 277 ng/mL. The compound further displayed an IC50 in series [3] of 110 nM.

In the case of `CN1CCN(C(=O)[C@]2(C)CO[C@@H](c3nc(-c4ccc(F)cc4)c(-c4ccnc(NCC5CC5)n4)[nH]3)OC2)CC1`, the AUC in series [1] turned out to be 541 ng·h/mL. Also, the Cmax in series [2] came out at 221 ng/mL. The IC50 in series [3] is given as 4 nM. In addition, the figures for the ED50 in series [6] and in series [4] were 30 mg/kg and 10 mg/kg, respectively.

In the case of `C=CCNc1nccc(-c2[nH]c([C@H]3OC[C@@](C)(C(=O)NCCOC)CO3)nc2-c2ccc(F)cc2)n1`, the AUC in series [1] is 169 ng·h/mL. Further, in series [2], the Cmax stood at 95 ng/mL. Moreover, in series [3], the IC50 was 62 nM. Moreover, the ED50 in series [4] was determined as 0.2 mg/kg.

In series [1], `COCCCNc1nccc(-c2[nH]c([C@H]3OC[C@@](C)(C(=O)NCCOC)CO3)nc2-c2ccc(F)cc2)n1` gave an AUC of 138 ng·h/mL. In addition, the Cmax in series [2] is 89 ng/mL. In series [3], the IC50 is recorded as 127 nM. For the same compound, in series [4], it took a dose of 5 mg/kg to reach the 50% effect level (ED50).

With `CCCNC(=O)[C@]1(C)CO[C@@H](c2nc(-c3ccc(F)cc3)c(-c3ccnc(NCCCOC)n3)[nH]2)OC1`, in series [1], the AUC is 738 ng·h/mL. Besides, the Cmax in series [2] was 270 ng/mL. Also, the IC50 in series [3] is on record as 6 nM. In series [4], this compound showed an ED50 of 6 mg/kg.

Usually AUC stands for the area under the concentration-time curve, a measure of exposure. As a reminder, the IC50 is the point on the concentration scale where inhibition reaches its midpoint. The ED50 is the dose at which the effect has come halfway, by size or by number of responders.

For the origin of these results see ChEMBL document CHEMBL1135434, “An algorithm-directed two-component library synthesized via solid-phase methodology yielding potent and orally bioavailable p38 MAP kinase inhibitors” (J Med Chem, 2002).
